Experimental data taken from PMC7897483 (Nucleic Acids Research, 2021).

Legend:
[1] = target: T1, hnRNP A18 (Homo sapiens, UniProt Q14011); assay: Cellular thermal shift assay; format: cell-based; conditions: read-out: EC50, hnRNP A18 protection from melting; LOX-IM-VI cells over expressing GFP-hnRNP A18; 3 h; 57°C
T1 sequence (Q14011 1-172): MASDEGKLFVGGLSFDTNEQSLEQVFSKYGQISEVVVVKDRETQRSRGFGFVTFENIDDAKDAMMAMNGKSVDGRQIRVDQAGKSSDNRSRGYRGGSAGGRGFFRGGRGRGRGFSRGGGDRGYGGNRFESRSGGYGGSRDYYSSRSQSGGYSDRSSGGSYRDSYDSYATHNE

[2] = Parallel Artificial Membrane Permeability Assay; format: in vitro ADME; conditions: pH 5.0 and 6.8, room temperature, ∼4 h; data not shown
How it was run: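 Test compounds were made up as 10 mM DMSO stocks and filtered (0.2 μm). The assay used stirred PAMPA plates with GIT-0 lipid and an acceptor sink buffer. After permeation, UV spectra from 245 to 498 nm gave relative compound concentrations in the donor and acceptor compartments, from which effective permeability was derived.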

[3] = target: T2, His-hnRNP A18 (Homo sapiens, UniProt Q14011); assay: RNA band shift; format: binding; conditions: biotinylated hnRNP A18 RNA consensus motif 1
T2 sequence (Q14011 1-172): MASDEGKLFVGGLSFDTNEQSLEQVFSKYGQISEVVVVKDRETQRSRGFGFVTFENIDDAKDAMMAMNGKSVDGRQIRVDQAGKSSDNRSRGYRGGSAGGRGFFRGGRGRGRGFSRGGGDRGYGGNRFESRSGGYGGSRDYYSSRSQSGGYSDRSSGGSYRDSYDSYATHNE
How it was run: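 Recombinant full-length human His-hnRNP A18 was expressed in bacteria grown at 30°C. Protein (1 μg) was preincubated 10 min with or without increasing concentrations of test compound. Biotinylated hnRNP A18 motif 1 RNA (51 nt) was then added for 10 min at room temperature. Complexes were resolved on native polyacrylamide gels, transferred to nylon and detected by chemiluminescence with streptavidin-HRP.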

[4] = target: hnRNP A18 RNA Recognition Motif (RRM) (Homo sapiens, UniProt Q14011); assay: NMR 1H,15N-HSQC chemical shift perturbation; format: binding; conditions: 15N-labeled hnRNP A18 RRM
How it was run: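 Construct: human hnRNP A18 RRM (residues 1–92), expressed in E. coli BL21(DE3) as a His6-GB1 fusion in M9 medium with 15N-ammonium chloride, induced with 1 mM IPTG for 16 h at 18°C. Purified by denaturing Ni affinity with on-column refolding, then TEV cleavage.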

[5] = system: normal human mammary epithelial HMEC cells; assay: Cell viability; format: cell-based; conditions: 24 h
How it was run: (§1)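 Cells plated at 10 000 per well and exposed to increasing concentrations of test compound for 24 h. HMEC were cultured per supplier guidance. Viability was read with the ApoTox-Glo viability reagent by fluorescence at 400 nm Ex/505 nm Em. Three replicates; error bars are standard deviation.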

[6] = system: colorectal carcinoma RKO cells; assay: Cell viability; format: cell-based, human; conditions: 24 h, increasing concentrations
How it was run: as §1

[7] = system: Glioblastoma D54 cells; assay: Cell viability; format: cell-based, human; conditions: D54, 24 h, increasing concentrations
How it was run: as §1

[8] = system: pancreatic cancer MiaPaca cells; assay: Cell viability; format: cell-based, human; conditions: 24 h, increasing concentrations
How it was run: as §1

[9] = target: T3, GST-hnRNP A18 (UniProt Q14011 1-172); assay: fluorescence anisotropy
T3 sequence: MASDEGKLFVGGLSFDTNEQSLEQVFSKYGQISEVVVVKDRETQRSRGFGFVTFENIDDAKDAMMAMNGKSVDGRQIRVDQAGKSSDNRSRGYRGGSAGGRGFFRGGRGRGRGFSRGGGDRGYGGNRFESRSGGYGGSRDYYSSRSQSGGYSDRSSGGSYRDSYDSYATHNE

[10] = target: T4, His-hnRNP A18 (human, UniProt Q14011 1-172); assay: EMSA
T4 sequence: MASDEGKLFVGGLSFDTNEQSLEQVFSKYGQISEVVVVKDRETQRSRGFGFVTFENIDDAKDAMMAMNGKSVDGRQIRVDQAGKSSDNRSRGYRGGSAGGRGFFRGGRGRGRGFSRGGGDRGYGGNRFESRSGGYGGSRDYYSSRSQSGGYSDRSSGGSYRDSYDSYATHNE

Cc1sc(NC(=O)c2ccccc2)nc1OC(=O)c1ccccc1 [VITAS STK508411]
EC50 [1]: 23.8 µM | effective permeability (Pe) [2]: > 20 ×10⁻⁶ cm/s | hnRNP A18 RNA binding activity / specificity by RNA band shift [3]: specifically bound hnRNP A18 | chemical shift perturbations of hnRNP A18 RRM (qualitative) [4]: Chemical shift perturbations were observed | toxicity to normal cells [5]: 20–40% | cell viability (relative efficacy) [6]: least effective | cell viability (relative efficacy) [7]: least effective | cell viability (relative efficacy) [8]: least effective

B1: hnRNP A18 motif 1 Fl (ssRNA)
RNA: GCAGAUCCAGGGUGGGAUUUUCUUGAGGAAGUUACAAAUAAGCUUGUUACA
binding result [9]: binds

B2: hnRNP A18 motif 1 Biotin (ssRNA)
RNA: GCAGAUCCAGGGUGGGAUUUUCUUGAGGAAGUUACAAAUAAGCUUGUUACA
binding result [10]: binds
